Reference: ChEMBL document CHEMBL3526127, “Absorption, elimination, and metabolism of CS-1036, a novel α-amylase inhibitor in rats and monkeys, and the relationship between gastrointestinal distribution and suppression of glucose absorption” (Drug Metab Dispos, 2013)

Legend:
Rattus norvegicus [1] = assay: Drug level in F344 rat treated with 0.3 mg/kg, po CS-1036 administered as single dose assessed as ratio of molar based AUClast by LC-MS/MS method relative to CS-1036; format: ADME, organism-based; parameters: dose 0.3 mg/kg, route oral; conditions: in vivo
Rattus norvegicus [2] = assay: Drug level in F344 rat treated with 1 mg/kg, po CS-1036 administered as single dose assessed as ratio of molar based AUClast by LC-MS/MS method relative to CS-1036; format: ADME, organism-based; parameters: dose 1 mg/kg, route oral; conditions: in vivo
Rattus norvegicus [3] = assay: Drug level in F344 rat treated with 3 mg/kg, po CS-1036 administered as single dose assessed as ratio of molar based AUClast by LC-MS/MS method relative to CS-1036; format: ADME, organism-based; parameters: dose 3 mg/kg, route oral; conditions: in vivo
Rattus norvegicus [4] = assay: Drug level in F344 rat treated with 10 mg/kg, po CS-1036 administered as single dose assessed as ratio of molar based AUClast by LC-MS/MS method relative to CS-1036; format: ADME, organism-based; parameters: dose 10 mg/kg, route oral; conditions: in vivo
Cynomolgus monkey [5] = assay: Drug level in cynomolgus monkey treated with 1 mg/kg, po CS-1036 administered as single dose assessed as ratio of molar based AUClast by LC-MS/MS method relative to CS-1036; format: ADME, organism-based, Macaca fascicularis; parameters: dose 1 mg/kg, route oral; conditions: in vivo
Cynomolgus monkey [6] = assay: Drug level in cynomolgus monkey treated with 3 mg/kg, po CS-1036 administered as single dose assessed as ratio of molar based AUClast by LC-MS/MS method relative to CS-1036; format: ADME, organism-based, Macaca fascicularis; parameters: dose 3 mg/kg, route oral; conditions: in vivo
Cynomolgus monkey [7] = assay: Drug level in cynomolgus monkey treated with 10 mg/kg, po CS-1036 administered as single dose assessed as ratio of molar based AUClast by LC-MS/MS method relative to CS-1036; format: ADME, organism-based, Macaca fascicularis; parameters: dose 10 mg/kg, route oral; conditions: in vivo
[8] = Drug excretion in urine of F344 rat treated with [14C]CS-1036 at 1 mg/kg, po administered as single dose after 24 hrs by scintillation counting method; format: ADME, organism-based; parameters: dose 1 mg/kg, route oral; conditions: in vivo
Stomach = assay: Drug distribution in stomach of F344 rat treated with [14C]CS-1036 at 1 mg/kg, po administered as single dose after 2 to 8 hrs by scintillation counting method; format: ADME, organism-based; parameters: dose 1 mg/kg, route oral; conditions: in vivo
Intestine = assay: Drug distribution in intestine of F344 rat treated with [14C]CS-1036 at 1 mg/kg, po administered as single dose after 2 to 8 hrs by scintillation counting method; format: ADME, organism-based; parameters: dose 1 mg/kg, route oral; conditions: in vivo
[9] = Drug distribution in cecum of F344 rat treated with [14C]CS-1036 at 1 mg/kg, po administered as single dose by scintillation counting method; format: ADME, organism-based, Caecum; parameters: dose 1 mg/kg, route oral; conditions: in vivo, TDE = time-dependent effect
Method in brief: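 [14C]-labelled drug (1 mg/kg, 42.4 µCi/kg) was given orally to fasted F344 rats (148–168 g, n = 3). Contents of stomach, duodenum+jejunum, ileum and cecum were washed out with water at 0.5–8 h, homogenized, solubilized and counted by liquid scintillation. Results are % of dose, mean ± S.D.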

[10] = Drug distribution in cecum of F344 rat treated with [14C]CS-1036 at 1 mg/kg, po administered as single dose after 8 hrs by scintillation counting method; format: ADME, organism-based, Caecum; parameters: dose 1 mg/kg, route oral; conditions: in vivo
Mus musculus = species: Mus musculus; assay: Inhibition of glycogen phosphorylase in ob/ob mouse; format: functional, organism-based
[11] = Oral bioavailability in rat at 10 mg/kg; format: ADME, organism-based; conditions: in vivo
[12] = Cmax in rat at 10 mg/kg, po; format: ADME, organism-based; parameters: dose 10 mg/kg, route oral; conditions: in vivo
[13] = Drug level in urine of F344 rat treated with [14C]CS-1036 by LC-MS/MS method; format: ADME, tissue-based; conditions: in vivo
[14] = Drug level in feces of F344 rat treated with [14C]CS-1036 by LC-MS/MS method; format: ADME, tissue-based; conditions: in vivo
[15] = Drug level in anaerobic culture broth of F344 rat cecal content treated with [14C]CS-1036 at 63.5 uCi/ml after 24 hrs at 35 degC by LC-MS/MS method; format: ADME; conditions: in vitro
[16] = Drug level in anaerobic culture broth of human feces derived anaerobic culture broth treated with [14C]CS-1036 at 63.5 uCi/ml after 24 hrs at 35 degC by LC-MS/MS method; format: ADME, tissue-based
[17] = Drug level in urine of po dosed F344 rat treated with [14C]CS-1036 by LC-MS/MS method; format: ADME, organism-based; conditions: in vivo
Rattus norvegicus [18] = assay: Drug level in F344 rat treated with 3 mg/kg, iv CS-1036 administered as single dose assessed as ratio of molar based AUClast by LC-MS/MS method relative to CS-1036; format: ADME, organism-based; parameters: dose 3 mg/kg, route intravenous; conditions: in vivo
Rattus norvegicus [19] = assay: Drug level in F344 rat treated with 10 mg/kg, iv CS-1036 administered as single dose assessed as ratio of molar based AUClast by LC-MS/MS method relative to CS-1036; format: ADME, organism-based; parameters: dose 10 mg/kg, route intravenous; conditions: in vivo
[20] = Drug level in urine of po dosed monkey treated with [14C]CS-1036 by LC-MS/MS method; conditions: cynomolgus monkey, in vivo
[21] = Drug excretion in urine of cynomolgus monkey treated with [14C]CS-1036 at 3 mg/kg, po administered as single dose after 48 hrs by scintillation counting method; conditions: in vivo
[22] = Drug excretion in feces of cynomolgus monkey treated with [14C]CS-1036 at 3 mg/kg, po administered as single dose after 48 hrs by scintillation counting method; conditions: in vivo
[23] = Drug level in anaerobic culture broth of monkey feces derived anaerobic culture broth treated with [14C]CS-1036 at 63.5 uCi/ml after 24 hrs at 35 degC by LC-MS/MS method; conditions: cynomolgus monkey, in vivo
[24] = Drug distribution in cecum of F344 rat treated with [14C]CS-1036 at 1 mg/kg, po administered as single dose after 6 to 8 hrs by scintillation counting method; format: ADME, organism-based, Caecum; parameters: dose 1 mg/kg, route oral; conditions: in vivo
[25] = Drug metabolism in anaerobic culture broth of F344 rat cecal content assessed as N-acetyl [14C]CS-1036 formation at 63.5 uCi/ml after 24 hrs at 35 degC by LC-MS/MS method; format: ADME

Q: For `OC[C@H]1NC[C@@H](O)[C@@H]1O`, which Drug uptake (Rattus norvegicus [1]) is on record?
A: 22.1%

Q: What about the Drug uptake (Rattus norvegicus [2]) of the same compound?
A: 73.4%

Q: What about the Drug uptake (Rattus norvegicus [3]) of the same compound?
A: 49.9%

Q: What about the Drug uptake (Rattus norvegicus [4]) of the same compound?
A: 32.2%

Q: What about the Drug uptake (Cynomolgus monkey [5]) of the same compound?
A: 60.8%

Q: And the Drug uptake (Cynomolgus monkey [6])?
A: 83.5%

Q: What about the Drug uptake (Cynomolgus monkey [7]) of the same compound?
A: 62.5%

Q: What about the Drug excretion [8] of the same compound?
A: 5.3%

Q: What about the Drug uptake (Stomach) of the same compound?
A: < 1%

Q: And the Drug uptake (Intestine)?
A: < 1%

Q: And the Drug uptake [9]?
A: tde

Q: And the Drug uptake [10]?
A: 7.1%

Q: And the Ki (Mus musculus)?
A: 392 nM

Q: What about the bioavailability [11] of the same compound?
A: 89%

Q: What about the Cmax [12] of the same compound?
A: < 300 nM

Q: And the Drug metabolism [13]?
A: metabolite_detected

Q: And the Drug metabolism [14]?
A: metabolite_detected

Q: What about the Drug metabolism [15] of the same compound?
A: metabolite_detected

Q: And the Drug metabolism [16]?
A: metabolite_detected

Q: What about the Drug metabolism [17] of the same compound?
A: metabolite_detected

Q: And the Drug uptake (Rattus norvegicus [18])?
A: 0.00672%

Q: What about the Drug uptake (Rattus norvegicus [19]) of the same compound?
A: 0.0172%

Q: And the Drug metabolism [20]?
A: metabolite_detected

Q: And the Drug excretion [21]?
A: 2.2%

Q: And the Drug excretion [22]?
A: 9.7%

Q: What about the Drug metabolism [23] of the same compound?
A: metabolite_detected

Q: Which results are given for `CC(=O)N1C[C@@H](O)[C@H](O)[C@H]1CO`?
A: Drug metabolism (Stomach): metabolite_not_detected; Drug metabolism (Intestine): metabolite_not_detected; Drug uptake [24]: 1.7%; Drug metabolism [14]: metabolite_detected; Drug metabolism [15]: metabolite_detected; Drug metabolism [16]: metabolite_detected; Drug excretion [22]: 17.8%; Drug metabolism [23]: metabolite_detected

Q: Which results are given for `CC(=O)N1C[C@@H](O)[C@H](O[C@H]2O[C@H](CO)[C@@H](O[C@@H]3O[C@H](C)[C@@H](O)[C@H](O)[C@H]3O)[C@H](O)[C@H]2O)[C@H]1CO`?
A: Drug metabolism [15]: metabolite_detected; Drug metabolism [25]: metabolite_detected
